What was measured:
Rattus norvegicus [1] = experiment: Antiinflammatory activity against carrageenan-induced hind paw edema in rat at 41 umol/kg, po after 3 hrs relative to flurbiprophen; assay type: functional
In short: (§1)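 Given orally to rats at a dose equimolar to 10 mg/kg (41 µmol/kg) of the reference drug. Paw-oedema % inhibition was calculated at both 3 h and 4 h after dosing.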

Rattus norvegicus [2] = experiment: Antiinflammatory activity against carrageenan-induced hind paw edema in rat at 41 umol/kg, po after 4 hrs relative to flurbiprophen; assay type: functional; in short: as §1
Mus musculus [3] = experiment: Analgesic activity in mouse at 41 umol/kg, po by tail immersion method relative to flurbiprophen; assay type: functional
In short: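 Tail-immersion test in mice, oral dose of 41 µmol/kg. Tail reaction time (s) was read before dosing (0 h) and 4 h after dosing. % inhibition was calculated relative to each animal's pre-treatment value. n = 6, compared by paired Student's t test.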

Mus musculus [4] = experiment: Ulcerogenic effect in mouse at 123 umol/kg, po relative to flurbiprophen; assay type: toxicity, organism-based; settings: in vivo
In short: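 Acute ulcerogenic test with oral dosing at an amount equimolar to 30 mg/kg flurbiprofen. Gastric damage is scored as a severity index, given as mean ± SEM (n = 6). Comparison is against the standard by ANOVA with Dunnett's multiple comparison test.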

Gastric mucosa = experiment: Inhibition of lipid peroxidation in mouse gastric mucosa tissue assessed as malondialdehyde level per 100 mg tissue relative to flurbiprophen; assay type: functional, tissue-based
In short: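 Animals receive the oral dose used in the ulcerogenic study, equimolar to 30 mg/kg flurbiprofen. Lipid peroxidation in the tissue is read as MDA content in nmol per 100 mg tissue, given as mean ± SEM (n = 6). Comparison is against the standard by ANOVA with Dunnett's test.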

Liver = experiment: Hepatotoxicity in rat assessed as hepatocyte necrosis; assay type: toxicity, tissue-based; settings: hepatocytes

| SMILES | Activity (Rattus norvegicus [1]) | Activity (Rattus norvegicus [2]) | Activity (Mus musculus [3]) | UI (Mus musculus [4]) | Activity (Gastric mucosa) | Activity (Liver) |
| --- | --- | --- | --- | --- | --- | --- |
| COc1cc(OC)c(C2CC(c3ccc(-c4ccccc4)cc3)=NN2C(=O)c2ccccc2)c(OC)c1 (stereo not drawn) | 73.68% | 75.38% | 43.2% | 0.583 | 5.18 nmol | Non-toxic |
| c1ccc(-c2ccc(C3=NNC(c4ccccc4)C3)cc2)cc1 (stereo not drawn) | 35.08% | 38.6% |  |  |  |  |
| O=C(c1ccccc1)N1N=C(c2ccc(-c3ccccc3)cc2)CC1c1ccccc1 (stereo not drawn) | 28.06% | 33.32% |  |  |  |  |
| O=C(c1ccccc1)N1N=C(c2ccc(-c3ccccc3)cc2)CC1c1ccc(Cl)cc1 (stereo not drawn) | 35.08% | 42.1% |  |  |  |  |
| COc1ccc(C2CC(c3ccc(-c4ccccc4)cc3)=NN2C(=O)c2ccccc2)cc1OC (stereo not drawn) | 28.06% | 35.08% |  |  |  |  |
| Clc1ccccc1C1CC(c2ccc(-c3ccccc3)cc2)=NN1 (stereo not drawn) | 31.57% | 31.57% |  |  |  |  |
| COc1ccc(C2CC(c3ccc(-c4ccccc4)cc3)=NN2C(=O)c2ccccc2)cc1 (stereo not drawn) | 40.34% | 47.36% |  |  |  |  |
| Cc1ccc(C2CC(c3ccc(-c4ccccc4)cc3)=NN2)cc1 (stereo not drawn) | 73.69% | 82.45% | 72.9% | 0.5 | 5.04 nmol | Non-toxic |
| COc1ccc(C2CC(c3ccc(-c4ccccc4)cc3)=NN2)cc1OC (stereo not drawn) | 35.08% | 40.35% |  |  |  |  |
| O=C(c1ccccc1)N1N=C(c2ccc(-c3ccccc3)cc2)CC1c1ccccc1Cl (stereo not drawn) | 31.57% | 38.59% |  |  |  |  |
| CN(C)c1ccc(C2CC(c3ccc(-c4ccccc4)cc3)=NN2)cc1 (stereo not drawn) | 33.33% | 36.84% |  |  |  |  |
| COc1ccc(C2CC(c3ccc(-c4ccccc4)cc3)=NN2)cc1 (stereo not drawn) | 35.08% | 36.83% |  |  |  |  |
| Clc1ccc(C2CC(c3ccc(-c4ccccc4)cc3)=NN2)cc1 (stereo not drawn) | 22.8% | 28.06% |  |  |  |  |
| CN(C)c1ccc(C2CC(c3ccc(-c4ccccc4)cc3)=NN2C(=O)c2ccccc2)cc1 (stereo not drawn) | 33.32% | 35.08% |  |  |  |  |
| Cc1ccc(C2CC(c3ccc(-c4ccccc4)cc3)=NN2C(=O)c2ccccc2)cc1 (stereo not drawn) | 29.82% | 31.57% |  |  |  |  |
| COc1cc(OC)c(C2CC(c3ccc(-c4ccccc4)cc3)=NN2)c(OC)c1 (stereo not drawn) | 80.7% | 82.45% | 28.6% | 0.833 | 5.58 nmol |  |
| CC(C(=O)O)c1ccc(-c2ccccc2)c(F)c1 (stereo not drawn) [FLURBIPROFEN] | 73.68% | 80.69% | 69.5% | 1.666 | 7.51 nmol |  |

Reference: ChEMBL document CHEMBL1143162, “Synthesis and pharmacological evaluation of pyrazoline derivatives as new anti-inflammatory and analgesic agents” (Bioorg Med Chem Lett, 2008)
